# How the values were obtained:
# [1] = test system: A2780; assay: Cytotoxicity against human A2780 cells; assay type: functional, cell-based
# Procedure, shortened: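 Run on the human ovarian cancer line A2780 by a previously described protocol, with actinomycin D at 2 μg/mL as the positive control.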
# [2] = test system: T47D; assay: Cytotoxicity against human T47D cells; assay type: functional
# Procedure, shortened: (§1)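 NCI 60-cell-line panel screen over a 5-log dose range; growth inhibition expressed as log GI50. Preceded by an NCI one-dose primary screen on three lines (H460, MCF7, SF-268) reported as growth percentages.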
# [3] = test system: RXF 393; assay: Cytotoxicity against human RXF393 cells; assay type: functional; procedure, shortened: as §1
# [4] = test system: EKVX; assay: Cytotoxicity against human EKVX cells; assay type: functional; procedure, shortened: as §1
# [5] = test system: SF-268; assay: Cytotoxicity against human SF268 cells; assay type: functional
# [6] = test system: MCF7; assay: Cytotoxicity against human MCF7 cells; assay type: functional
# [7] = test system: NCI-H460; assay: Cytotoxicity against human H460 cells; assay type: functional
compound,measurement,setting,value
C[C@H]1[C@H](C)CC[C@]2(C)CC[C@]3(C)C(=C[C@@H](O)[C@@H]4[C@@]5(C)[C@H](O)[C@@H](O)[C@H](O)C(C)(C)[C@@H]5CC[C@]43C)[C@H]12,IC50,[1],27.7 µg/mL
same,GI50,[2],18600 nM
same,GI50,[3],363 nM
same,GI50,[4],21.9 nM
same,Activity,[5],18%
same,Activity,[6],-25%
same,Activity,[7],-45%
CC1(C)CC[C@]2(C)CC[C@]3(C)C(=C[C@@H](O)[C@@H]4[C@@]5(C)[C@H](O)[C@@H](O)[C@H](O)C(C)(C)[C@@H]5CC[C@]43C)[C@@H]2C1,IC50,[1],27.9 µg/mL
CC1(C)C[C@H]2C3=C[C@@H](O)[C@@H]4[C@@]5(C)CC[C@H](O)C(C)(C)[C@@H]5CC[C@@]4(C)[C@@]3(C)CC[C@@]2(C)C[C@H]1O [SALVINEMOROL],IC50,[1],8.6 µg/mL
CC(=O)O[C@H]1[C@H](O)[C@@H](O)[C@]2(C)[C@H]3[C@H](O)C=C4[C@@H]5[C@@H](C)[C@H](C)CC[C@]5(C)CC[C@@]4(C)[C@]3(C)CC[C@H]2C1(C)C,IC50,[1],32.5 µg/mL
CC(=O)O[C@@H]1C[C@@]2(C)C(=CC[C@]3(C)[C@@H]2[C@H](O)C=C2[C@@H]4[C@@H](C)[C@H](C)CC[C@]4(C)CC[C@]23C)C(C)(C)[C@H]1O,IC50,[1],34.2 µg/mL
C[C@H]1[C@H](C)[C@H]2C3=C[C@@H](O)[C@@H]4[C@@]5(C)CC[C@H](O)C(C)(C)[C@@H]5CC[C@@]4(C)[C@]3(C)CC[C@@]2(C)C[C@H]1O [SALVISTAMINEOL],IC50,[1],21 µg/mL
CC(=O)O[C@H]1[C@H](O)[C@@H](O)[C@]2(C)C3=CC=C4[C@@H]5[C@@H](C)[C@H](C)CC[C@]5(C)CC[C@@]4(C)[C@]3(C)CC[C@H]2C1(C)C,IC50,[1],37.5 µg/mL
CC(=O)O[C@H]1[C@H](O)[C@@H](O)[C@]2(C)[C@H]3[C@H](O)C=C4[C@@H]5CC(C)(C)CC[C@]5(C)CC[C@@]4(C)[C@]3(C)CC[C@H]2C1(C)C,IC50,[1],38.5 µg/mL
CC(=O)O[C@H]1[C@H](O)[C@@H](O)[C@]2(C)[C@H]3C(=O)C=C4[C@@H]5[C@@H](C)[C@H](C)CC[C@]5(C)CC[C@@]4(C)[C@]3(C)CC[C@H]2C1(C)C,IC50,[1],26 µg/mL
CC(=O)O[C@H]1[C@H](O)C[C@]2(C)C3=CC=C4[C@@H]5[C@@H](C)[C@@](C)(O)CC[C@]5(C)CC[C@@]4(C)[C@]3(C)CC[C@H]2C1(C)C,IC50,[1],33.3 µg/mL
CC(=O)O[C@H]1[C@H](O)[C@@H](O)[C@]2(C)C3=CC=C4[C@@H]5CC(C)(C)CC[C@]5(C)CC[C@@]4(C)[C@]3(C)CC[C@H]2C1(C)C,IC50,[1],36.9 µg/mL

# — ChEMBL document CHEMBL1146470, “Highly hydroxylated triterpenes from Salvia kronenburgii” (J Nat Prod, 2004)
